Assay results published in ChEMBL document CHEMBL1153226, “Isoxazolopyridone derivatives as allosteric metabotropic glutamate receptor 7 antagonists” (Bioorg Med Chem Lett, 2010).
Converted amounts (≈) assume the structure as drawn.

Experiments:
[1] = biological target: Metabotropic glutamate receptor 7 (Rattus norvegicus, UniProt P35400); test: Antagonist activity at rat mGluR7 expressed in CHO cells assessed as inhibition of LAP-induced intracellular calcium mobilization by FLIPR; type: functional, cell-based
Metabotropic glutamate receptor 7, sequence (P35400 whole entry): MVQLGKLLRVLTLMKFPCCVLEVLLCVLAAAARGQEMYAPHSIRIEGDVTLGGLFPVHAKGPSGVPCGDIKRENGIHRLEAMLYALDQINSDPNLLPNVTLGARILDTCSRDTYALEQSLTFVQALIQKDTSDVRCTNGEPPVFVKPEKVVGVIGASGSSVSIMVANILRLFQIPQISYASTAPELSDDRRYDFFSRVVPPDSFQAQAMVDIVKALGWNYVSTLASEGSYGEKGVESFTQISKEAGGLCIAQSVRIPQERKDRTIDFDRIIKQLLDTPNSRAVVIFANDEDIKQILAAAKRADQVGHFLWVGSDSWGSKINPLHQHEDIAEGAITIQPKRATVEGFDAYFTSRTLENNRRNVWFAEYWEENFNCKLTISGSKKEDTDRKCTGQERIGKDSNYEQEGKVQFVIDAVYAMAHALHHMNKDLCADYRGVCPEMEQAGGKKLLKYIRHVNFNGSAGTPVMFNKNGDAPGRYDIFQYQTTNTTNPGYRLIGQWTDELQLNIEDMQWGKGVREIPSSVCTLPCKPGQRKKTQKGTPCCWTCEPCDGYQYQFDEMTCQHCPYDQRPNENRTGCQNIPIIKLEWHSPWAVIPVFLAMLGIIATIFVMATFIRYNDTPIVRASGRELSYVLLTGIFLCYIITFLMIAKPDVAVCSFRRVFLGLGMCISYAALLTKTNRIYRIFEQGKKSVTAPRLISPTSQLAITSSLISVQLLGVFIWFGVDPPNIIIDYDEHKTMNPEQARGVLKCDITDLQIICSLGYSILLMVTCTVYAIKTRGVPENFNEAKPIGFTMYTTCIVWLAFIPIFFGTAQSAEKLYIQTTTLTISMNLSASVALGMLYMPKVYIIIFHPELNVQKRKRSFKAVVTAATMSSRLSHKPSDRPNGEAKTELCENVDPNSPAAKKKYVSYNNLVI
How it was run: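 CHO cells co-expressing mGluR7 and Gα15 were challenged with L-AP, and Ca2+ mobilization was read. IC50 was calculated from inhibition curves as the mean of at least two independent assays.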

[2] = Ratio of drug level in brain to plasma in Sprague-Dawley rat at 10 mg/kg, po after 2 hrs; type: ADME, organism-based; design: dose 10 mg/kg, route oral; conditions: read-out: BPR
How it was run: (§1)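 Male Sprague-Dawley rats (7–10 weeks, 200–400 g, n = 3) were dosed orally at 10 mg/kg as a 0.5% methylcellulose suspension. Aortic blood was taken under isoflurane at 0.5 and 2 h, and brain at 2 h. Plasma and brain homogenate were deproteinized with threefold ethanol plus internal standard and analysed by LC–MS/MS against a relative calibration curve. B/P = brain (nmol/g) / plasma level.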

[3] = Plasma concentration in Sprague-Dawley rat at 10 mg/kg, po after 0.5 hrs; type: ADME, organism-based; design: dose 10 mg/kg, route oral; how it was run: as §1
[4] = Oral bioavailability in Sprague-Dawley rat at 10 mg/kg; type: ADME, organism-based; conditions: in vivo, 3 mg/kg, in the assay text read “3 mg/kg” for “10 mg/kg”
How it was run: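 Male SD rats (n = 3) were given a single iv dose of 1 mg/kg in PEG400/EtOH/H2O (50:10:40), or an oral gavage dose as a 0.5% methylcellulose aqueous suspension. Blood was sampled at multiple times up to 8 h. Plasma was deproteinized with ethanol containing internal standard. Values are means.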

[5] = Plasma clearance in Sprague-Dawley rat at 1 mg/kg, iv and 3 mg/kg, po
[6] = Plasma concentration in Sprague-Dawley rat at 2 mg/kg, po after 0.5 hrs; type: ADME, organism-based; design: dose 2 mg/kg, route oral
[7] = Solubility at pH 7.4; type: physicochemical; conditions: buffer
[8] = AUC in Sprague-Dawley rat at 1 mg/kg, iv and 3 mg/kg, po; conditions: plasma

Row | IC50 [1] [µM] | SMILES | also measured
1 | 0.022 | COc1ccc(-c2cc3onc(-c4ccccc4)c3c(=O)n2C)cc1 | –
2 | 0.026 | Cn1c(-c2ccc3c(c2)OCO3)cc2onc(-c3ccccc3)c2c1=O | –
3 | 0.029 | COc1ccc(-c2noc3cc(-c4ccccc4)n(C)c(=O)c23)cc1 | –
4 | 0.101 | Cn1c(-c2ccccc2)cc2onc(-c3ccncc3)c2c1=O | –
5 | 0.14 | CN(C)c1ccc(-c2cc3onc(-c4ccccc4)c3c(=O)n2C)cc1 | –
6 | 0.026 | COc1ccc(-c2cc3onc(-c4ccncc4)c3c(=O)n2C)cc1 | Kp at 2 h [2]: 1; concentration at 0.5 h [3]: 5.1 µM; bioavailability [4]: 65%; clearance [5]: 1 mL/min/kg; concentration at 0.5 h [6]: 3.9 µM; solubility [7]: 3.3 µg/mL (≈ 9.9 µM); AUC [8]: 0.71 µM·h
7 | 0.031 | CN(C)c1cccc(-c2cc3onc(-c4ccccc4)c3c(=O)n2C)c1 | –
8 | 0.096 | Cn1c(-c2cccc(C(F)(F)F)c2)cc2onc(-c3ccccc3)c2c1=O | –
9 | 0.21 | COc1ccc(-c2cc3onc(-c4ccccc4)c3c(=O)n2C)cc1F | –
10 | 0.012 | COc1cccc(-c2noc3cc(-c4ccccc4)n(C)c(=O)c23)c1 | –
11 | 0.15 | CCCc1ccc(-c2cc3onc(-c4ccccc4)c3c(=O)n2C)cc1 | –
12 | 0.021 | COc1ccccc1-c1noc2cc(-c3ccccc3)n(C)c(=O)c12 | –
13 | 0.051 | Cc1ccc(-c2cc3onc(-c4ccccc4)c3c(=O)n2C)cc1 | –
14 | 0.072 | Cn1c(-c2ccc(F)cc2)cc2onc(-c3ccccc3)c2c1=O | –
15 | 0.02 | Cn1c(-c2ccccc2)cc2onc(-c3ccccc3)c2c1=O | solubility [7]: 0.17 µg/mL (≈ 0.562 µM)
16 | 0.24 | Cn1c(-c2ccccc2)cc2onc(-c3cccnc3)c2c1=O | –
17 | 1 | Cn1c(-c2ccccc2)cc2onc(-c3ccccn3)c2c1=O | –
18 | 0.91 | CCn1c(-c2ccccc2)cc2onc(-c3ccccc3)c2c1=O | –
19 | > 10 | CC(C)n1c(-c2ccccc2)cc2onc(-c3ccccc3)c2c1=O | –
20 | > 10 | CC(C)Oc1ccc(-c2cc3onc(-c4ccccc4)c3c(=O)n2C)cc1 | –
21 | 0.58 | COc1ccc(-c2cc3onc(-c4ccccc4)c3c(=O)n2C)cc1Br | –
